Most compounds without a hit are left out; they make up all but 3.1% or so of the library.
KCNQ1 block = inhibitors of human KCNQ1 potassium channel; P51787; CHO-K1 KCNQ1, FluxOR thallium flux fluorescence; hits give high values; B-score at 10 µM; 310,000 tested, 1.3% active; AID 2642;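 active means compounds whose thallium flux B-score, printed positive for inhibition, exceeds three library SD while starting fluorescence stays within three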;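 further: channel opened by potassium depolarization with thallium stimulus after 20 min compound exposure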
KCNQ1 pot = human KCNQ1 channel potentiation or activation; AID 2648; P51787; CHO-K1 KCNQ1, thallium flux FluxOR fluorescence; hits give high values; 310,000 tested, 0.35% active; B-score at 10 µM;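 active means fluorescence ratio B-score, a plate-corrected score, at least three library SD, with initial intensity B-score within 5 SD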
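Test system: CHO-K1 cells stably expressing KCNQ1 / Medium: assay buffer / Also added: depolarizing K+/Tl+ stimulus, K2SO4 and Tl2SO4 each 12.5 mM in 5x stock / Incubation: 90 min dye loading and 20 min compound exposure, both at room temperature / Signal: thallium influx via FluxOR fluorescence, kinetic imaging / Evaluation: B score of baseline-normalized fluorescence ratio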
hERG protect = shields human hERG channel from block by proarrhythmic agents; activation (rescue from dofetilide block), less the hit threshold, % at 10 µM; CHO-hERG, FluxOR thallium flux, dofetilide IC70 present; 310,000 tested, 0.51% active; AID 1511; Q12809;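 active means activation above the mean of controls blocked by dofetilide plus 5 SD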;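 further: thallium influx through hERG after potassium depolarization seen as dye fluorescence rise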
KCNK3 block = human KCNK3 channel inhibition, primary screen; CHO-KCNK3 thallium flux, FluxOR fluorescence; hits give low values; B-score at 10 µM; 340,000 tested, 0.84% active; AID 602410;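 active means B-score under library mean minus 4 SD, starting fluorescence ratio at most library mean plus 5 SD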;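 further: more negative B-score means stronger inhibition of thallium flux through KCNK3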
KCNK9 inh = inhibitors of human KCNK9 two-pore domain potassium channel; Q9NPC2; HEK293 KCNK9, FluxOR thallium flux fluorescence; hits give low values; B-score at 10 µM; 310,000 tested, 1.2% active;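 active means ratio B-score over 3 SD below the library mean, with starting fluorescence within 5 SD of its mean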;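 further: negative B-score means less thallium flux so channel inhibition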
Hits are given with their value; ! = not confirmed by another sample.

Cc1nnnn1/C(=C\c1ccccc1)C(=O)OCC(=O)Nc1ccc(Cl)cc1F was read as KCNQ1 block inactive, KCNQ1 pot 7, hERG protect inactive, KCNK3 block inactive and KCNK9 inh inactive.
For C/C(=N\NC(=S)Nc1cccc(C)c1)c1ccco1 the results were KCNQ1 block inactive, KCNQ1 pot 13, hERG protect 5.8, KCNK3 block inactive and KCNK9 inh inactive.
Screening COc1cccc(C(=O)N2CCN(C(=O)COc3ccc4ccccc4c3)CC2)c1 returned KCNQ1 block inactive, KCNQ1 pot inactive, hERG protect inactive, KCNK3 block inactive and KCNK9 inh inactive.
`Cc1ccc(-c2nc(NCc3ccco3)c3ccccc3n2)cc1` gave KCNQ1 block inactive, KCNQ1 pot inactive, hERG protect inactive, KCNK3 block inactive and KCNK9 inh -6.6.
Screening Cc1c(NC(=O)c2cc(-n3cnnc3)ccc2Cl)cccc1-c1nc2ccccc2s1 returned KCNQ1 block inactive, KCNQ1 pot inactive, hERG protect inactive, KCNK3 block inactive and KCNK9 inh inactive.
CCOC(=O)c1c(NC(=O)C(C)NCc2ccco2)sc2c1CCC(C)C2 (configuration not stated) was read as KCNQ1 block 6, KCNQ1 pot inactive, hERG protect inactive, KCNK3 block inactive and KCNK9 inh inactive.
COc1ccc([C@H]2CC(=O)C=C(c3ccc(OC)c(F)c3)C2)cc1 was read as KCNK3 block inactive.
Screening CCOC(=O)SC1=N/C(=C\c2ccc(N(C)C)cc2)C(=O)S1 returned KCNQ1 block inactive, KCNQ1 pot 8, hERG protect inactive, KCNK3 block inactive and KCNK9 inh inactive.
`COc1ccc(OC)c(/C=C/C(=O)NCCc2nc3ccccc3[nH]2)c1` gave KCNQ1 block 7, KCNQ1 pot inactive, hERG protect inactive, KCNK3 block inactive and KCNK9 inh inactive.
For Cc1nn(C)cc1/C=C/C(=O)c1ccc(O)cc1 the results were KCNQ1 block inactive, KCNQ1 pot inactive, hERG protect 6.2, KCNK3 block inactive and KCNK9 inh inactive.
COC(=O)c1nn(-c2cccc(C)c2)c2nnc(Cc3ccc(C)cc3)c(=O)n12 was read as KCNQ1 block inactive, KCNQ1 pot inactive, hERG protect inactive, KCNK3 block inactive and KCNK9 inh inactive.
Screening CC(C)COn1c(=S)[nH]c2ccccc2c1=O returned KCNQ1 block inactive, KCNQ1 pot 8, hERG protect inactive, KCNK3 block inactive and KCNK9 inh inactive.
Screening CCOc1ccccc1NC(=O)CC(O)(C(F)(F)F)C(F)(F)F returned KCNQ1 block 6, KCNQ1 pot inactive, hERG protect inactive, KCNK3 block inactive and KCNK9 inh inactive.
`O=C(Cc1ccc(NC(=O)C2CCCN(C(=O)C3CC3)C2)cc1)Nc1ccc(C(=O)N2CCOCC2)cc1` (configuration not stated) gave KCNK3 block inactive.
Screening C=CC[n+]1ccc(/C=C2\C=Cc3cc(C)ccc3N2CC)c2ccccc21 returned KCNK3 block -15.
For CCOC(=O)c1cc2c(=O)n3ccccc3nc2n(CC(C)C)c1=NC(=O)c1ccco1 the results were KCNQ1 block inactive, KCNQ1 pot inactive, hERG protect inactive, KCNK3 block inactive and KCNK9 inh inactive.
c1ccc2oc(-c3ccn[nH]3)cc2c1 was read as KCNQ1 block inactive, KCNQ1 pot inactive, hERG protect 6.9, KCNK3 block inactive and KCNK9 inh inactive.
CC(C)(C)n1nnnc1CN1CCN(C(c2ccccc2)c2ccccc2)CC1 was read as KCNQ1 block inactive, KCNQ1 pot inactive, hERG protect inactive, KCNK3 block -8.7 and KCNK9 inh inactive.
For Cc1cc(/C=N/n2cnnc2)c(C)n1-c1ccc(Cl)cc1Cl the results were KCNQ1 block inactive, KCNQ1 pot 10, hERG protect inactive, KCNK3 block inactive and KCNK9 inh inactive.
Screening Cc1cccc(C)c1OCC1CNC(=O)O1 (configuration not stated) returned KCNQ1 block inactive, KCNQ1 pot inactive, hERG protect 6.5, KCNK3 block inactive and KCNK9 inh inactive.
For COc1ccccc1N=c1oc2cc(O)ccc2cc1C(N)=O the results were KCNQ1 block inactive, KCNQ1 pot inactive, hERG protect inactive, KCNK3 block inactive and KCNK9 inh inactive.
`COCCn1c(SCC(=O)N2CCCC2)nc2c([nH]c3ccccc32)c1=O` gave KCNQ1 block inactive, KCNQ1 pot inactive, hERG protect inactive, KCNK3 block inactive and KCNK9 inh inactive.

Bioassay records: PubChem BioAssay, Johns Hopkins Ion Channel Center
